Data on 14 compounds can be found in ChEMBL document CHEMBL1131498, “Design, synthesis, and evaluation of the multidrug resistance-reversing activity of D-glucose mimetics of hapalosin” (J Med Chem, 1998).

Settings in all cases: Homo sapiens
The subject of assay [1] is HL-60. Nature of the assay: Effective concentration against HL-60/ADR cells using MRP-mediated MDR assay using 2 nM vincristine which results in 50% of the cells being killed in the presence of particular cytotoxic drug. It counts as functional, cell-based. The method in brief:
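Human promyelocytic leukemia HL-60/ADR cells (MRP-expressing, no P-gp) given varying compound concentrations plus 2 nM vincristine for 48 h. Survival by MTS tetrazolium metabolism (CellTiter AQueous); % killed as decrease vs control cultures. Triplicates, mean ± SD; approximate concentration (μg/mL) giving 50% kill.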

In assay [2] the test system is MCF7. Nature of the assay: Inhibitory concentration against MCF-7/ADR cells using P-gp-mediated MDR assay using 25 nM actinomycin D which inhibit cells proliferation by 20% in the absence of particular cytotoxic drug. It counts as functional. The method in brief:
(§1)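 MCF-7/ADR cells (from NCI, RPMI 1640 + 10% FBS, 50 μg/mL gentamycin) seeded at ~15% confluency, 24 h attachment, then eight doses of compound alone (PBS in place of actinomycin D) for 48 h. Sulforhodamine B staining; % kill vs ethanol solvent controls. Triplicates, mean ± SD; approximate concentration (μg/mL) giving 20% growth inhibition.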

In assay [3] the test system is MCF7. The assay can be described thus: Effective concentration against MCF-7/ADR cells using P-gp-mediated MDR assay using 25 nM actinomycin D which results in 50% of the cells being killed in the presence of particular cytotoxic drug. It counts as functional, cell-based. In a few lines:
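MCF-7/ADR cells (from NCI, grown in RPMI 1640 + 10% FBS, 50 μg/mL gentamycin) seeded at ~15% confluency, 24 h recovery, then eight doses of compound with 25 nM actinomycin D for 48 h. Survival by sulforhodamine B staining; % killed as decrease in binding vs ethanol solvent controls. Triplicates, mean ± SD; approximate concentration (μg/mL) giving 50% kill read from curves.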

Assay [4] deals with HL-60. The assay can be described thus: Inhibitory concentration against HL-60/ADR cells using MRP-mediated MDR assay using 2 nM vincristine which inhibits cell proliferation by 20% in the absence of particular cytotoxic drug. It counts as functional. In a few lines:
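HL-60/ADR leukemia cells (MRP-expressing) exposed 48 h to varying compound concentrations alone, PBS replacing vincristine. Viability by MTS tetrazolium metabolism (CellTiter AQueous), % decrease vs controls. Triplicates, mean ± SD; approximate concentration (μg/mL) inhibiting proliferation by 20%.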

The test system of assay [5] is MCF7. The assay can be described thus: Inhibitory concentration against MCF-7/ADR cells using P-gp-mediated MDR assay using 25 nM actinomycin D which inhibits cell proliferation by 20% in the absence of particular cytotoxic drug. It counts as functional. In a few lines:
as §1

Each structure is given as a SMILES string. In brackets after ≈: the same amount, converted by molar mass.

By EC50 is commonly meant the concentration giving half of the maximal effect. For orientation: IC20 means the concentration needed for an effect of 20%.

For the compound `CCCCCCCO[C@H]1[C@H](O)[C@@H](CC(C)C)O[C@H](OCc2ccccc2)[C@@H]1OCc1ccccc1`, the EC50 in assay [1] amounted to 2.5 µg/mL; in assay [3], 6 µg/mL. Besides, the IC20 in assay [2] was 10 µg/mL (≈ 20.6 µM); in assay [4] it was over 20 µg/mL.

As to `CCCCCCCO[C@@H]1[C@@H](OCc2ccccc2)[C@@H](OCc2ccccc2)O[C@H](CO)[C@H]1OCc1ccc(OC)cc1`, the results for the EC50 in assay [1] and in assay [3] were 1.7 µg/mL and 3 µg/mL, respectively. The IC20 in assay [2] and in assay [4] was 6 µg/mL (≈ 10.4 µM) each time.

For `CCCCCCCO[C@@H]1[C@@H](OCc2ccccc2)[C@@H](OCc2ccccc2)O[C@@H]2CO[C@@H](c3ccc(OC)cc3)O[C@@H]12`, the EC50 is 2.5 µg/mL in assay [1] and over 20 µg/mL in assay [3]. For the same compound, the IC20 in assay [2] and in assay [4] was over 20 µg/mL each time.

On to `CCCCCCCO[C@@H]1[C@@H](OCc2ccccc2)[C@@H](OCc2ccccc2)O[C@H](CC(C)C)[C@H]1OCc1ccc(OC)cc1`, for which the EC50 in assay [1] and in assay [3] was over 20 µg/mL each time. The IC20 in assay [2] and in assay [4] was over 20 µg/mL each time.

Regarding `CCCCCCCO[C@@H]1[C@@H](OCc2ccccc2)[C@@H](OCc2ccccc2)O[C@H](C=C(C)C)[C@H]1OCc1ccc(OC)cc1`, the EC50 in assay [1] and in assay [3] was over 20 µg/mL in each case. The IC20 in assay [2] and in assay [4] was over 20 µg/mL throughout.

Regarding `CCCCCCCO[C@@H]1[C@@H](OCc2ccccc2)[C@@H](OCc2ccccc2)O[C@H](CC(C)C)[C@H]1OC`, the EC50 was 18 µg/mL in assay [1] and over 20 µg/mL in assay [3]. Also, the IC20 in assay [2] and in assay [4] was over 20 µg/mL each time.

Regarding `CCCCCCCO[C@@H]1[C@@H](OCc2ccccc2)[C@@H](OCc2ccccc2)O[C@H](C=O)[C@H]1OCc1ccc(OC)cc1`, the EC50 amounted to 1.5 µg/mL in assay [1] and 4 µg/mL in assay [3]. Besides, the IC20 came to 5 µg/mL (≈ 8.67 µM) in assay [2] and 1.8 µg/mL (≈ 3.12 µM) in assay [4].

On to `CCCCCCCO[C@@H]1[C@@H](O)[C@@H](OCc2ccccc2)O[C@@H]2CO[C@@H](c3ccc(OC)cc3)O[C@@H]12`, for which the EC50 in assay [1] and in assay [3] was 2.5 µg/mL throughout. In addition, the IC20 in assay [2] is 12 µg/mL (≈ 24.7 µM); in assay [4], over 20 µg/mL.

Turning to `CCCCCCCO[C@@H]1[C@@H](O)[C@@H](OCc2ccccc2)O[C@H](CC(C)C)[C@H]1O`, the EC50 in assay [1] stood at 3.5 µg/mL; in assay [3], 6 µg/mL. For the same compound, the results for the IC20 in assay [2] and in assay [4] were 12 µg/mL (≈ 30.4 µM) and over 20 µg/mL, respectively.

As for `CCCCCCCO[C@@H]1[C@@H](O)[C@@H](OCc2ccccc2)O[C@H](CC(C)C)[C@H]1OCc1ccc(OC)cc1`, the EC50 in assay [1] came out at 1.8 µg/mL; in assay [3], 4 µg/mL. Further, the IC20 is 12 µg/mL (≈ 23.3 µM) in assay [2] and over 20 µg/mL in assay [4].

On to `COc1ccc(CCN(C)CCCC(C#N)(c2ccc(OC)c(OC)c2)C(C)C)cc1OC` (stereo unspecified) [VERAPAMIL], for which the EC50 in assay [1] amounted to 1.8 µg/mL; in assay [3], 1 µg/mL. Moreover, the IC20 in assay [2] and in assay [4] was over 20 µg/mL throughout.

Consider `CCCCCCCO[C@@H]1[C@@H](O)[C@@H](OCc2ccccc2)O[C@H](CC(C)C)[C@H]1OC`, for which the EC50 in assay [1] came to 10 µg/mL; in assay [3], 7 µg/mL. The IC20 in assay [2] was 20 µg/mL (≈ 49 µM); in assay [4], over 20 µg/mL.

On to `CCCCCCCO[C@@H]1[C@@H](O)[C@@H](OCc2ccccc2)O[C@H](CO)[C@H]1O`, for which the EC50 is 10 µg/mL in assay [1] and over 20 µg/mL in assay [3]. The IC20 in assay [2] and in assay [4] was over 20 µg/mL each time.

In the case of `CCCCCCC[C@H]1OC(=O)C[C@@H](O)[C@H](Cc2ccccc2)N(C)C(=O)[C@H](C(C)C)OC(=O)[C@H]1C` [HAPALOSIN], the results for the EC50 in assay [1] and in assay [3] were 0.7 µg/mL and 1 µg/mL, respectively. Besides, the IC20 in assay [4] and in assay [5] was 6 µg/mL (≈ 12.3 µM) throughout.
